From ChEMBL document CHEMBL5329156, “Discovery and development of novel substituted monohydrazides as potent antifungal agents” (RSC Med Chem, 2023)
Active and inactive are the calls of the source.

Assays:
[1] = tested on: Nakaseomyces glabratus; experiment: Antifungal activity against Candida glabrata ATCC 2001 assessed as fungal growth inhibition by double dilution method; type: functional
In short: (§1)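 Broth microdilution after CLSI M27-A3/M38-A2 with minor changes. Single colony grown overnight in YPD at 35 °C, 200 rpm. Compound final range 0.06-31.3 µg/mL; incubated 48 h at 35 °C.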

[2] = tested on: Pichia kudriavzevii; experiment: Antifungal activity against Pichia kudriavzevii AR Bank # 397 assessed as fungal growth inhibition by double dilution method; type: functional; in short: as §1
[3] = tested on: Candida albicans; experiment: Antifungal activity against itraconazole/fluconazole resistant Candida albicans ATCC 90819 assessed as fungal growth inhibition by double dilution method; type: functional
In short: (§2)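 Broth microdilution after CLSI M27-A3/M38-A2 with minor modifications. A single colony was grown overnight in YPD at 35 °C with shaking at 200 rpm. Cells were mixed 1:1 with compound (final 0.06-31.3 µg/mL, from DMSO stocks) and incubated 48 h at 35 °C.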

[4] = tested on: Clavispora lusitaniae; experiment: Antifungal activity against Clavispora lusitaniae AR Bank # 398 assessed as fungal growth inhibition by double dilution method; type: functional; in short: as §1
[5] = tested on: Candida albicans; experiment: Antifungal activity against itraconazole/fluconazole resistant Candida albicans ATCC MYA-1237 assessed as fungal growth inhibition by double dilution method; type: functional; in short: as §2
[6] = tested on: [Candida] auris; experiment: Antifungal activity against Candida auris AR Bank # 384 assessed as fungal growth inhibition by double dilution method; type: functional; conditions: Candidozyma auris; in short: as §1
[7] = tested on: Aspergillus terreus; experiment: Antifungal activity against Aspergillus terreus ATCC MYA-3633 assessed as fungal growth inhibition by double dilution method; type: functional
[8] = tested on: Aspergillus flavus; experiment: Antifungal activity against Aspergillus flavus ATCC MYA-3631 assessed as fungal growth inhibition by double dilution method; type: functional
[9] = tested on: [Candida] auris; experiment: Antifungal activity against Candida auris AR Bank # 388 assessed as fungal growth inhibition by double dilution method; type: functional; conditions: Candidozyma auris; in short: as §1
[10] = tested on: Aspergillus nidulans; experiment: Antifungal activity against Aspergillus nidulans ATCC 38163 assessed as fungal growth inhibition by double dilution method; type: functional
[11] = tested on: Saccharomyces cerevisiae; experiment: Antifungal activity against Saccharomyces cerevisiae AR Bank # 400 assessed as fungal growth inhibition by double dilution method; type: functional; in short: as §1
[12] = tested on: [Candida] auris; experiment: Antifungal activity against Candida auris AR Bank # 389 assessed as fungal growth inhibition by double dilution method; type: functional; conditions: Candidozyma auris; in short: as §1
[13] = tested on: [Candida] auris; experiment: Antifungal activity against Candida auris AR Bank # 0390 assessed as fungal growth inhibition by double dilution method; type: functional; conditions: Candidozyma auris; in short: as §1
[14] = tested on: Candida duobushaemulonii; experiment: Antifungal activity against Candida duobushaemulonii AR Bank # 394 assessed as fungal growth inhibition by double dilution method; type: functional; conditions: Candidozyma duobushaemuli; in short: as §1
[15] = tested on: [Candida] auris; experiment: Antifungal activity against Candida auris AR Bank # 387 assessed as fungal growth inhibition by double dilution method; type: functional; conditions: Candidozyma auris; in short: as §1
[16] = tested on: Candida albicans; experiment: Antifungal activity against itraconazole/fluconazole susceptible Candida albicans ATCC MYA-2876 assessed as fungal growth inhibition by double dilution method; type: functional; in short: as §2
[17] = tested on: J774.A1; experiment: Cytotoxicity against J774A.1 cells assessed as reduction in cell viability at 31.3 microg/ml; type: toxicity, cell-based; conditions: mouse, dose 31.3 µg/ml
In short: (§3)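 Cells in DMEM with 10% FBS and 1% Pen/Strep, seeded at 10,000 cells/well and held overnight at 37 °C, 5% CO2. Compounds added at final 31.3-0.12 µg/mL (0.05% DMSO vehicle) for 24 h. Resazurin then added for 6 h; fluorescence read at ex 560/em 590. Triton X-100 1% as positive control; values normalized to vehicle. Run in quadruplicate.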

[18] = tested on: Aspergillus fumigatus; experiment: Antifungal activity against Aspergillus fumigatus NRRL 6113 assessed as fungal growth inhibition by double dilution method; type: functional
[19] = tested on: Pichia kudriavzevii; experiment: Antifungal activity against Pichia kudriavzevii ATCC 6258 assessed as fungal growth inhibition by double dilution method; type: functional; in short: as §1
[20] = tested on: [Candida] auris; experiment: Antifungal activity against Candida auris AR Bank # 383 assessed as fungal growth inhibition by double dilution method; type: functional; conditions: Candidozyma auris; in short: as §1
[21] = tested on: HEK293; experiment: Cytotoxicity against human HEK-293 cells assessed as reduction in cell viability at 31.3 microg/ml; type: toxicity, cell-based; conditions: dose 31.3 µg/ml; in short: as §3
[22] = tested on: HepG2; experiment: Cytotoxicity against human HepG2 cells assessed as reduction in cell viability upto 31.3 microg/ml; type: toxicity, cell-based; conditions: dose < 31.3 µg/ml; in short: as §3
[23] = tested on: Aspergillus fumigatus; experiment: Antifungal activity against Aspergillus fumigatus NRRL 5109 assessed as fungal growth inhibition by double dilution method; type: functional
[24] = tested on: [Candida] haemuloni; experiment: Antifungal activity against Candida haemulonii AR Bank # 393 assessed as fungal growth inhibition by double dilution method; type: functional; conditions: Candidozyma haemuli; in short: as §1
[25] = tested on: Candida albicans; experiment: Antifungal activity against Candida albicans ATCC 64124 assessed as fungal growth inhibition by double dilution method; type: functional; in short: as §2
[26] = tested on: Candida duobushaemulonii; experiment: Antifungal activity against Candida duobushaemulonii AR Bank # 392 assessed as fungal growth inhibition by double dilution method; type: functional; conditions: Candidozyma duobushaemuli; in short: as §1
[27] = tested on: [Candida] haemuloni; experiment: Antifungal activity against Candida haemulonii AR Bank # 395 assessed as fungal growth inhibition by double dilution method; type: functional; conditions: Candidozyma haemuli; in short: as §1
[28] = tested on: Saccharomyces cerevisiae; experiment: Antifungal activity against Saccharomyces cerevisiae AR Bank # 399 assessed as fungal growth inhibition by double dilution method; type: functional; in short: as §1
[29] = tested on: [Candida] auris; experiment: Antifungal activity against Candida auris AR Bank # 382 assessed as fungal growth inhibition by double dilution method; type: functional; conditions: Candidozyma auris; in short: as §1
[30] = tested on: Candida albicans; experiment: Antifungal activity against itraconazole/fluconazole susceptible Candida albicans ATCC MYA-2310 assessed as fungal growth inhibition by double dilution method; type: functional; in short: as §2
[31] = tested on: Candida duobushaemulonii; experiment: Antifungal activity against Candida duobushaemulonii AR Bank # 391 assessed as fungal growth inhibition by double dilution method; type: functional; conditions: Candidozyma duobushaemuli; in short: as §1
[32] = tested on: Cryptococcus neoformans; experiment: Antifungal activity against Cryptococcus neoformans ATCC MYA-895 assessed as fungal growth inhibition by double dilution method; type: functional; in short: as §1
[33] = tested on: Kodamaea ohmeri; experiment: Antifungal activity against Kodamaea ohmeri AR Bank # 396 assessed as fungal growth inhibition by double dilution method; type: functional; in short: as §1
[34] = tested on: Candida albicans; experiment: Antifungal activity against Candida albicans ATCC 10231 assessed as fungal growth inhibition by double dilution method; type: functional; in short: as §1
[35] = tested on: Candida albicans; experiment: Antifungal activity against itraconazole/fluconazole resistant Candida albicans ATCC MYA-1003 assessed as fungal growth inhibition by double dilution method; type: functional; in short: as §2
[36] = tested on: Aspergillus fumigatus; experiment: Antifungal activity against Aspergillus fumigatus NRRL 163 assessed as fungal growth inhibition by double dilution method; type: functional
[37] = tested on: [Candida] auris; experiment: Antifungal activity against Candida auris AR Bank # 381 assessed as fungal growth inhibition by double dilution method; type: functional; conditions: Candidozyma auris; in short: as §1
[38] = tested on: [Candida] auris; experiment: Antifungal activity against Candida auris AR Bank # 386 assessed as fungal growth inhibition by double dilution method; type: functional; conditions: Candidozyma auris; in short: as §1
[39] = tested on: [Candida] auris; experiment: Antifungal activity against Candida auris AR Bank # 390 assessed as fungal growth inhibition by double dilution method; type: functional; conditions: Candidozyma auris; in short: as §1
[40] = tested on: [Candida] auris; experiment: Antifungal activity against Candida auris AR Bank # 385 assessed as fungal growth inhibition by double dilution method; type: functional; conditions: Candidozyma auris; in short: as §1
[41] = tested on: Candida albicans; experiment: Antibiofilm activity against Candida albicans ATCC 10231 assessed as reduction in preformed biofilm production by biofilm formation assay; type: functional, organism-based
In short: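 After PBS washes, XTT 0.5 mg/mL with 1 µM menadione added, 3 h at 37 °C in the dark; absorbance read at 450 nm.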

[42] = tested on: Nakaseomyces glabratus; experiment: Antifungal activity against Candida glabrata ATCC 22019 assessed as fungal growth inhibition by double dilution method; type: functional; in short: as §1
[43] = tested on: [Candida] auris; experiment: Antifungal activity against Candida auris AR Bank # 0384 assessed as fungal growth inhibition by double dilution method; type: functional; conditions: Candidozyma auris; in short: as §1
[44] = tested on: Candida albicans; experiment: Antifungal activity against Candida albicans ATCC 10231 assessed as fungal growth inhibition by time kill studies; type: functional, organism-based
In short: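 Overnight YPD culture (35 °C, 200 rpm) diluted in RPMI 1640 to ~1×10⁵ CFU/mL. […] Samples at 0, 3, 6, 9, 12, 18 and 24 h were 10-fold diluted and plated on PDA; colonies counted after 48 h at 35 °C. Run in duplicate.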

[45] = tested on: Candida albicans; experiment: Antibiofilm activity against Candida albicans ATCC 10231 assessed as reduction in biofilm production at 1.96 to 3.9 microg/ml by biofilm formation assay; type: functional, organism-based; conditions: dose 1.96-3.9 µg/ml
[46] = Cytotoxicity against human HepG2 cells assessed as cell survival at 31.3 microg/ml relative to control; type: toxicity, cell-based; conditions: at 31.3 µg/mL, read-out: Activity; in short: as §3

O=C(NNc1cccc(Cl)c1)c1ccccn1
1.95 µg/mL: MIC [1] | MIC [42]
0.49 µg/mL: MIC [3] | MIC [9] | MIC [12] | MIC [15] | MIC [19] | MIC [20] | MIC [29] | MIC [35] | MIC [39] | MIC [40]
Non-Toxic: Activity [17] | Activity [21] | Activity [22]
0.24 µg/mL: MIC [10] | MIC [26] | MIC [31] | MIC [38]
≤ 0.06 µg/mL: MIC [27]
active: Activity [44] Dose-Dependent Effect | Activity [45]
12 µg/mL: MIC [14]
0.98 µg/mL: MIC [4] | MIC [5] | MIC [6] | MIC [7] | MIC [11] | MIC [13] | MIC [16] | MIC [25] | MIC [28] | MIC [30] | MIC [37] | MIC [43]
inactive: Activity [41]
0.12 µg/mL: MIC [2] | MIC [24] | MIC [32] | MIC [33] | MIC [34]
> 31.3 µg/mL: MIC [8] | MIC [18] | MIC [23] | MIC [36]

O=C(NNc1cc(F)cc(F)c1)c1ccccn1
7.8 µg/mL: MIC [1]
> 31.3 µg/mL: MIC [23] | MIC [36]
inactive: Activity [45]
31.3 µg/mL: MIC [18]
Non-Toxic: Activity [17] | Activity [21]
1.95 µg/mL: MIC [5] | MIC [8] | MIC [28] | MIC [42]
0.24 µg/mL: MIC [9] | MIC [12] | MIC [14] | MIC [15] | MIC [19] | MIC [20] | MIC [27] | MIC [31] | MIC [32] | MIC [40] | MIC [43]
89%: viability at 31.3 microg/ml [46]
≤ 0.06 µg/mL: MIC [34] | MIC [38]
0.98 µg/mL: MIC [3] | MIC [6] | MIC [7] | MIC [11] | MIC [16] | MIC [25] | MIC [30] | MIC [37]
0.49 µg/mL: MIC [4] | MIC [10] | MIC [13] | MIC [24] | MIC [26] | MIC [35] | MIC [39]
0.12 µg/mL: MIC [2] | MIC [29] | MIC [33]
